Assays:
[1] = test system: HepG2; assay: Cytotoxicity against human HepG2 cells assessed as reduction in cell viability after 72 hrs by MTT assay; assay type: cell-based; conditions: hepg2, 72 h
Summary of the method: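 HepG2 cells in RPMI with 10% FCS, L-glutamine and penicillin/streptomycin, 37 °C, 6% CO2. After 24 h, compounds in DMSO (final <0.5% v/v) added for 72 h, in duplicate. Precipitate checked, MTT (0.5 mg/mL) 2 h, formazan dissolved in DMSO, A570 with 630 nm reference. Viability as % of untreated control; CC50 from dose-response curve; doxorubicin positive control.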

[2] = test system: Trypanosoma brucei brucei; assay: Antitrypanosomal activity against trypomastigote stage of Trypanosoma brucei brucei AnTat 1.9 assessed as decrease in parasite viability after 69 hrs by Alamar blue assay; assay type: functional, organism-based; conditions: AnTat 1.9, 69 h
Summary of the method: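 AnTat 1.9 in MEM with Earle's salts plus 0.5 mM mercaptoethanol, 1.5 mM L-cysteine, 0.05 mM bathocuproine sulfate and 20% heat-inactivated horse serum, 37 °C, 5% CO2. Seeded 2000 parasites/100 µL with compounds in DMSO, in duplicate, 69 h, then Alamar Blue for 5 h.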

[3] = Selectivity index, ratio of CC50 for human HepG2 cells to IC50 for trypomastigote stage of Trypanosoma brucei brucei AnTat 1.9; assay type: toxicity; conditions: read-out: Ratio CC50/IC50
[4] = test system: Leishmania infantum; assay: Antileishmanial activity against axenic amastigote stage of Leishmania infantum assessed as inhibition of parasite metabolic activity after 48 hrs by luciferase reporter gene based luminescence assay; assay type: functional, organism-based
Summary of the method: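 L. infantum promastigotes in log phase switched to RPMI 1640 pH 5.4 for 24 h at 24 °C, then 24 h at 37 °C to give axenic amastigotes. Seeded at 2.106 parasites/mL with compounds in DMSO (final <0.5% v/v), in duplicate, 48 h at 37 °C. Wells checked for precipitate, luciferase luminescence read, IC50 by non-linear regression as mean.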

[5] = Selectivity index, ratio of CC50 for human HepG2 cells to IC50 for axenic amastigote stage of Leishmania infantum; assay type: toxicity; conditions: read-out: Ratio CC50/IC50
[6] = Substrate activity at recombinant type-1 nitroreductase in bloodstream form of Trypanosoma brucei brucei S427 assessed as inhibition of parasite growth after 72 hrs
Summary of the method: (§1)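 Bloodstream-form T. brucei single marker S427 (T7RPOL TETR NEO) cultured at 37 °C in HMI9-T with 2.5 µg/mL G418. NTR1-overexpressing line kept in 2.5 µg/mL phleomycin and induced with 1 µg/mL tetracycline 48 h before the assay. Triplicate cultures seeded at 1×10^5 cells/mL with inhibitor; cell densities counted after 72 h to give EC50.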

[7] = test system: Trypanosoma brucei brucei; assay: […] activity against wild type bloodstream form of Trypanosoma brucei brucei S427 after 72 hrs; assay type: functional, organism-based; conditions: S427, 72 h; summary of the method: as §1
[8] = test system: Trypanosoma brucei brucei; assay: Selectivity ratio of IC50 for wild type bloodstream form of Trypanosoma brucei brucei S427 to substrate activity at recombinant type-1 nitroreductase in bloodstream form of Trypanosoma brucei brucei S427
Summary of the method: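 Bloodstream-form single-marker S427 grown at 37 °C in HMI9-T with 2.5 µg/mL G418. The NTR1-overexpressing line was also given 2.5 µg/mL phleomycin and induced with 1 µg/mL tetracycline 48 h before assay. Triplicate cultures seeded at 1×10^5 cells/mL with inhibitor; cell densities determined after 72 h to give EC50 for wild-type and NTR1 lines.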

[9] = Electrochemical behavior of the compound assessed as redox potential corrected toward normal hydrogen electrode by cyclic voltammetry; assay type: physicochemical
[10] = test system: Leishmania donovani; assay: Antileishmanial activity against promastigote stage of Leishmania donovani MHOM/IN/00/DEVI assessed as inhibition of parasite metabolic activity after 72 hrs by MTT assay; assay type: functional, organism-based
Summary of the method: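 MHOM/IN/00/DEVI log-phase promastigotes in Schneider's medium with 20% FCS, 2 mM L-glutamine and antibiotics. Seeded at 10⁶ parasites/mL with compounds in DMSO (final <0.5% v/v), in duplicate, 72 h at 27 °C. MTT added for 4 h, stopped with 50% isopropanol–10% SDS, A570 read. IC50 by nonlinear regression, mean of three independent experiments.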

[11] = (§2) Cytotoxicity against human THP1 cells assessed as reduction in cell viability after 72 hrs by MTT assay; assay type: cell-based, THP-1; conditions: THP1 cells
Summary of the method: (§3)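 THP1 cells in complete RPMI with PMA (final 50 ng/mL) at 10⁶ cells/mL, differentiated 48 h. Compounds in DMSO (final <0.5% v/v) then added for 72 h at 37 °C. MTT (0.5 mg/mL in FCS-free medium) 2 h, formazan dissolved in DMSO, A570 with 630 nm reference. Viability as % of untreated control; CC50 from dose-response curve; doxorubicin positive control.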

[12] = test system: THP-1; assay: as §2; assay type: cell-based; conditions: thp-1, 72 h; summary of the method: as §3
[13] = Selectivity index, ratio of CC50 for human HepG2 cells to IC50 for promastigote stage of Leishmania donovani MHOM/IN/00/DEVI; assay type: toxicity; conditions: read-out: Ratio CC50/IC50
[14] = test system: Leishmania donovani; assay: Antileishmanial activity against intramacrophage amastigote stage of Leishmania donovani infected in human THP1 cells after 120 hrs by Giemsa staining based microscopy; assay type: functional, organism-based; conditions: THP-1, 120 h
Summary of the method: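 THP-1 cells differentiated with PMA (final 50 ng/mL) for 48 h at 37 °C, 6% CO2. Infected 10:1 with L. donovani promastigotes acidified 24 h at 27 °C in Schneider 20% FCS pH 5.4. After 24 h, compounds added in duplicate (DMSO <0.5% v/v) for 120 h.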

[15] = Selectivity index, ratio of CC50 for human HepG2 cells to IC50 for intramacrophage amastigote stage of Leishmania donovani infected in human THP1 cells; assay type: toxicity, cell-based; conditions: read-out: Ratio CC50/IC50
[16] = test system: Leishmania donovani; assay: Antileishmanial activity against wild type promastigote stage of Leishmania donovani MHOM/SD/62/1S-CL2D LdBOB after 72 hrs by resazurin dye based assay; assay type: functional, organism-based
Summary of the method: (§4)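 Clonal L. donovani LdBOB promastigotes grown at 26 °C in modified M199. NTR1 and NTR2 overexpressers kept in nourseothricin 100 µg/mL. Triplicate 10 mL cultures seeded at 5×10^4 parasites/mL with drug for 72 h. Aliquots received 50 µM resazurin, read by fluorescence (ex 528/em 590 nm) after 4 h. Background-corrected 2-parameter fit gave EC50; at least two repeats, mean ± SD.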

[17] = Substrate activity at recombinant type-1 nitroreductase in promastigote stage of Leishmania donovani MHOM/SD/62/1S-CL2D LdBOB assessed as inhibition of parasite growth after 72 hrs by resazurin dye based assay; summary of the method: as §4
[18] = Substrate activity at recombinant nitroreductase 2 in promastigote stage of Leishmania donovani MHOM/SD/62/1S-CL2D LdBOB assessed as inhibition of parasite growth after 72 hrs by resazurin dye based assay; summary of the method: as §4

IC50 [2] [nM]	IC50 [4] [nM]	Compound	CC50 [1] [nM]	selectivity ratio [3]	selectivity ratio [5]	also measured
–	–	COc1ccc(-c2cc(Cl)cn3c([N+](=O)[O-])c(CS(=O)(=O)c4ccccc4)nc23)cc1	> 3900	–	–	–
410	3000	O=[N+]([O-])c1c(CS(=O)(=O)c2ccccc2)nc2c(-c3ccc(O)cc3)cc(Cl)cn12	> 12500	> 30.5	> 4.2	–
–	–	O=[N+]([O-])c1c(CS(=O)(=O)c2ccccc2)nc2c(-c3ccc(F)cc3F)cc(Cl)cn12	> 7800	–	–	–
–	–	CC1CS(=O)(=O)CCN1/N=C/c1ccc([N+](=O)[O-])o1 (stereo not given) [NIFURTIMOX]	–	–	–	IC50 [6]: 600 nM; IC50 [7]: 1870 nM
310	1300	O=[N+]([O-])c1c(CS(=O)(=O)c2ccccc2)nc2c(-c3ccc(F)cc3)cc(Cl)cn12	> 15600	> 50.3	> 12	–
–	–	O=[N+]([O-])c1c(CS(=O)(=O)c2ccccc2)nc2c(-c3ccco3)cc(Cl)cn12	> 3900	–	–	–
80	3800	O=Cc1ccc(-c2cc(Cl)cn3c([N+](=O)[O-])c(CS(=O)(=O)c4ccccc4)nc23)cc1	> 31200	> 390	> 8.2	–
430	2500	CCN(CC)c1ccc(-c2cc(Cl)cn3c([N+](=O)[O-])c(CS(=O)(=O)c4ccccc4)nc23)cc1	> 15600	> 36.3	> 6.2	–
–	–	C[C@@H]1[C@H](O)[C@@H](C)/C=C/C=C/C=C/C=C/C=C/C=C/C=C/[C@H](O[C@@H]2O[C@H](C)[C@@H](O)[C@H](N)[C@@H]2O)C[C@@H]2O[C@](O)(C[C@@H](O)C[C@@H](O)[C@H](O)CC[C@@H](O)C[C@@H](O)CC(=O)O[C@H]1C)C[C@H](O)[C@H]2C(=O)O [AMPHOTERICIN B]	–	–	–	IC50 [10]: 70 nM; CC50 at 72 h [11]: > 62500 nM
–	–	COc1cccc2c1C(=O)c1c(O)c3c(c(O)c1C2=O)C[C@@](O)(C(=O)CO)C[C@@H]3O[C@H]1C[C@H](N)[C@H](O)[C@H](C)O1 [DOXORUBICIN]	–	–	–	CC50 [12]: 1400 nM
200	1700	O=[N+]([O-])c1c(CS(=O)(=O)c2ccccc2)nc2c(-c3cccc(F)c3)cc(Cl)cn12	> 12500	> 62.5	> 7.4	–
90	1500	O=[N+]([O-])c1c(CS(=O)(=O)c2ccccc2)nc2c(-c3ccc(CO)cc3)cc(Cl)cn12	13100	146	8.7	–
600	–	CSc1ccc(OCc2ncc([N+](=O)[O-])n2C)cc1 [FEXINIDAZOLE]	> 200000	> 333	> 58.8	selectivity ratio [13]: > 167; IC50 [10]: 1200 nM; CC50 at 72 h [11]: 3600 nM; IC50 [14]: > 50000 nM; Activity [9]: -0.83 V; selectivity ratio [15]: > 50
–	–	N#Cc1ccc(-c2cc(Cl)cn3c([N+](=O)[O-])c(CS(=O)(=O)c4ccccc4)nc23)cc1	> 3900	–	–	–
13300	–	NCCC[C@](N)(C(=O)O)C(F)F [EFLORNITHINE, (S)-]	> 100000	> 7.5	–	–
–	–	O=[N+]([O-])c1c(CS(=O)(=O)c2ccccc2)nc2c(-c3ccc(C(F)(F)F)cc3)cc(Cl)cn12	> 3900	–	–	–
610	1600	O=[N+]([O-])c1c(CS(=O)(=O)c2ccccc2)nc2c(-c3ccccc3)cc(Cl)cn12	> 15600	> 25.6	> 10	Activity [9]: -0.69 V
–	–	Cc1ccc(C(=O)Nc2ccc(S(=O)(=O)O)c3cc(S(=O)(=O)O)cc(S(=O)(=O)O)c23)cc1NC(=O)c1cccc(NC(=O)Nc2cccc(C(=O)Nc3cc(C(=O)Nc4ccc(S(=O)(=O)O)c5cc(S(=O)(=O)O)cc(S(=O)(=O)O)c45)ccc3C)c2)c1 [SURAMIN]	> 100000	–	–	–
–	–	O=[N+]([O-])c1c(CS(=O)(=O)c2ccccc2)nc2c(-c3ccccc3F)cc(Cl)cn12	> 3900	–	–	–
230	2000	O=[N+]([O-])c1c(CS(=O)(=O)c2ccccc2)nc2c(-c3cccnc3)cc(Cl)cn12	> 31300	> 136	> 15.7	–
–	–	CCCCCCCCCCCCCCCCOP(=O)([O-])OCC[N+](C)(C)C [MILTEFOSINE]	–	–	–	CC50 [12]: > 40000 nM
70	1600	O=[N+]([O-])c1c(CS(=O)(=O)c2ccccc2)nc2c(-c3ccccc3C(F)(F)F)cc(Cl)cn12	22700	324	14.2	–
–	–	O=[N+]([O-])c1c(CS(=O)(=O)c2ccccc2)nc2c(-c3ccc(Cl)cc3)cc(Cl)cn12	> 3900	–	–	–
–	–	O=[N+]([O-])c1c(CS(=O)(=O)c2ccccc2)nc2c(Br)cc(Cl)cn12	–	–	–	Activity [9]: -0.65 V
–	–	O=[N+]([O-])c1c(CS(=O)(=O)c2ccccc2)nc2c(-c3cccs3)cc(Cl)cn12	> 3900	–	–	–

Compound	IC50 [2] [nM]	IC50 [4] [nM]	CC50 [1] [nM]	selectivity ratio [3]	selectivity ratio [5]	also measured
O=[N+]([O-])c1c(CS(=O)(=O)c2ccccc2)nc2c(-c3ccccc3CO)cc(Cl)cn12	160	> 10000	88000	550	< 8.8	Ratio IC50 [8]: 2; IC50 [6]: 190 nM; IC50 [7]: 390 nM; Activity [9]: -0.7 V
O=[N+]([O-])c1c(CS(=O)(=O)c2ccccc2)nc2c(-c3cccc(C(F)(F)F)c3)cc(Cl)cn12	40	1100	> 12500	> 312	> 11.4	Ratio IC50 [8]: 2; IC50 [7]: 90 nM; Activity [9]: -0.67 V
O=[N+]([O-])c1c(CS(=O)(=O)c2ccccc2)nc2c(Br)cc(Br)cn12	2900	4400	> 31000	> 10.7	> 7.1	selectivity ratio [13]: > 17.2; IC50 [16]: 1900 nM; IC50 [17]: 70 nM; CC50 [12]: > 25000 nM; IC50 [14]: 5500 nM; Activity [9]: -0.59 V; selectivity ratio [15]: > 5.6; IC50 [18]: 3000 nM

Reference: ChEMBL document CHEMBL4270592, “8-Aryl-6-chloro-3-nitro-2-(phenylsulfonylmethyl)imidazo[1,2-a]pyridines as potent antitrypanosomatid molecules bioactivated by type 1 nitroreductases” (Eur J Med Chem, 2018)
